ChEMBL document CHEMBL4513216, “Probing the Open Global Health Chemical Diversity Library for Multistage-Active Starting Points for Next-Generation Antimalarials” (ACS Infect Dis, 2020)

Experiment: Toxicity liver stage against HepG2, at 10uM
Format: cell-based
Set-up: test concentration 10 uM, cell line HepG2-A16-CD81EGFP
Settings: human, HepG2-A16-CD81EGFP cells; read-out: INHIBITION
Summary of the method: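 Uninfected HepG2-A16-CD81EGFP cells, 3 × 10^3 per well, 1536-well, plated on prespotted compound at 10 μM final, parasite-free screening media added to match infected plates; puromycin 10 μM positive, DMSO 0.5% negative; run in parallel with 48 h PbLuc assay at 37 °C, 5% CO2; viability by CellTiter-Glo luminescence, normalized to controls.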

Fc1ccc(C2CCCN2Cc2nc(Cc3ccccc3F)no2)cc1 (configuration not stated)
cytotoxicity at 10 µM: -18.2%

COc1ccc(CCC(=O)NCCN2CCC(c3cccs3)CC2)cc1
cytotoxicity at 10 µM: 4.59%

Cc1oc(-c2nc(C#N)c(NC3CC3)o2)cc1S(=O)(=O)N1CCCC1
cytotoxicity at 10 µM: -9.95%

CCn1c(NCC2CCCO2)nc2c(C)nn(C)c2c1=O (configuration not stated)
cytotoxicity at 10 µM: -3.09%

CCn1c(SCC(N)=O)nnc1-c1csc2c1CCCC2
cytotoxicity at 10 µM: 16%

Cc1nnc(C2CCN(c3ncccn3)CC2)o1
cytotoxicity at 10 µM: 10.8%

Cc1cc(C)nc(N2CC=C[C@H]2C(=O)NCc2ccc3c(c2)OCO3)n1
cytotoxicity at 10 µM: 0.711%

Cc1noc(C)c1CCC(=O)N1CCOCC1CCc1cnccn1 (configuration not stated)
cytotoxicity at 10 µM: -3.37%

CC(=O)N1CCC(c2cccc(-c3cccc(C(=O)O)c3)n2)CC1
cytotoxicity at 10 µM: -0.0353%

c1ccc(CCN2CCCC2c2ccnc(Nc3cnccn3)n2)cc1 (configuration not stated)
cytotoxicity at 10 µM: -3.65%

CNC(=O)c1cn[nH]c1C1CCN(Cc2cn(C)nc2C)C1 (configuration not stated)
cytotoxicity at 10 µM: -24.3%

CO[C@H]1CN(Cc2ccc(F)cc2)CC[C@@]12CCCO2
cytotoxicity at 10 µM: -24.5%

Cn1nccc1CCC(=O)N1CCCC(c2cnccn2)C1 (configuration not stated)
cytotoxicity at 10 µM: -22.7%

O=S(=O)(c1ccc(F)c(F)c1)N1CCCC(c2nccs2)C1 (configuration not stated)
cytotoxicity at 10 µM: -0.523%

Cc1ccc(S(=O)(=O)N2C[C@H]3C[C@H](NC(=O)c4cscn4)[C@H]3C2)cc1
cytotoxicity at 10 µM: 12%

Cn1nccc1C(=O)N1C[C@@H]2CC[C@H](Oc3cccc(F)c3)[C@@H]2C1
cytotoxicity at 10 µM: -13.8%

CC(=O)N1CCCC(c2ccc(C(=O)NC3CCCC3)cn2)C1 (configuration not stated)
cytotoxicity at 10 µM: 0.692%

O=C(CC1CCCCC1)NC1CCCc2nc(N3CCOCC3)ncc21 (configuration not stated)
cytotoxicity at 10 µM: -5.24%

CCN(Cc1cc(=O)n2cc(Br)ccc2n1)C1CC1
cytotoxicity at 10 µM: 7.95%

CN(CCc1cccs1)C(=O)Nc1ccc2c(c1)C(=O)N(C)CC2
cytotoxicity at 10 µM: -5.44%

COCCN(Cc1ccc(C)o1)C(=O)Nc1nnc2ccccn12
cytotoxicity at 10 µM: -1.59%

COc1cccc(CNC2CCCOc3cc(C)ccc32)n1 (configuration not stated)
cytotoxicity at 10 µM: 8.53%

COc1ccc(CCNC(=O)C2CCCOC2)c(Cl)c1 (configuration not stated)
cytotoxicity at 10 µM: 0.0357%

Cn1c(Cl)cnc1CN1CCCC1c1ccc2c(c1)OCCO2 (configuration not stated)
cytotoxicity at 10 µM: -1.29%

CC1CCC(NS(=O)(=O)CC(=O)NCC2CCC2)CC1 (configuration not stated)
cytotoxicity at 10 µM: -3.17%

CCOC(=O)c1nnc2ccccc2c1N1CCN(CC)CC1
cytotoxicity at 10 µM: -2.27%

COCCn1cc(C(=O)N2CCCC2c2cccs2)c2ccccc21 (configuration not stated)
cytotoxicity at 10 µM: 23.7%

CCc1noc(CS(=O)(=O)Cc2nc(Cc3ccccc3)no2)n1
cytotoxicity at 10 µM: 5.45%

CN(Cc1ccccc1)C(=O)CN1CCCCC1Cn1cncn1 (configuration not stated)
cytotoxicity at 10 µM: 10.4%

CC(=O)Nc1cccc(C(C)NCC2CCS(=O)(=O)CC2)c1 (configuration not stated)
cytotoxicity at 10 µM: 0.224%

C=C(C)CN(CC)Cc1nc(C2CC2)no1
cytotoxicity at 10 µM: -7.51%

NC(=O)C1CCN(CC(=O)N2CCCC2c2ccsc2)CC1 (configuration not stated)
cytotoxicity at 10 µM: -11.4%

Cn1ncnc1CNC1CCCc2cc(F)ccc21 (configuration not stated)
cytotoxicity at 10 µM: -5.62%

CC(NCc1ccc(F)cc1)c1ccc(S(C)(=O)=O)cc1 (configuration not stated)
cytotoxicity at 10 µM: 12.6%

CN(Cc1cc(F)ccc1F)CC(C)(CO)CO
cytotoxicity at 10 µM: -5.38%

O=C(CCCNC(=O)NCC1CCCO1)Nc1ccc(Cl)cc1 (configuration not stated)
cytotoxicity at 10 µM: -4.52%

COc1ccc(C(C)(C)C(=O)NCc2n[nH]c(=O)[nH]2)cc1
cytotoxicity at 10 µM: 1.07%

Cc1cnc(N2CCn3cc(CNC(=O)CC4CC4)nc3C2)nc1
cytotoxicity at 10 µM: 12.3%

COCCC(=O)N1CC[C@@H](N(C)C)[C@@H]1Cc1ccccc1
cytotoxicity at 10 µM: -5.05%

O=C(c1n[nH]c2c1CCC2)N1CCCC1c1nc(-c2ccccn2)no1 (configuration not stated)
cytotoxicity at 10 µM: -1.82%

OC[C@@H]1CCCN1c1ccc(-c2nc(COc3ccccc3)no2)cn1
cytotoxicity at 10 µM: -8.42%

COCC(=O)N1CCN(S(=O)(=O)c2ccccc2)[C@H]2CS(=O)(=O)C[C@H]21
cytotoxicity at 10 µM: 4.84%

CCN(CCO)Cc1cn(-c2cccc(F)c2)nc1-c1ccc(C)o1
cytotoxicity at 10 µM: 8.32%

OC1(CN2CCCC2)CCCN(Cc2c[nH]c(CC3CCCC3)n2)C1 (configuration not stated)
cytotoxicity at 10 µM: -9.09%

Cc1nccn1-c1ccc(N2CCC(NC(C)C(C)C)CC2)cc1 (configuration not stated)
cytotoxicity at 10 µM: -7.33%

O=C(C1CCCCO1)N1CCc2ncnc(NCCO)c2CC1 (configuration not stated)
cytotoxicity at 10 µM: 7.94%

Cc1nnc(N2CC[C@@]3(O)CCNC[C@H]3C2)c2ccccc12
cytotoxicity at 10 µM: 2.61%

CC(C)n1cnnc1CN(C)C(=O)Cn1ccc2ccccc2c1=O
cytotoxicity at 10 µM: 3.1%

COCCNc1cc(-c2ccccc2CCN)c2cc[nH]c2n1
cytotoxicity at 10 µM: 2.13%

COCCNC(=O)c1cc(COc2cncc(Cl)c2)on1
cytotoxicity at 10 µM: 0.141%

CCc1[nH]c2c(CNC(=O)C3CNC(=O)C3)cc(C)cc2c1C (configuration not stated)
cytotoxicity at 10 µM: 2.75%

CC(C)c1nc2c(n1C)CCN(Cc1nc(-c3ccoc3)no1)C2
cytotoxicity at 10 µM: -2.06%

Cc1ccc(C(=O)NS(=O)(=O)c2cc(Br)ccc2C)c(=O)[nH]1
cytotoxicity at 10 µM: -2.27%

Cc1oc(C)c(C(=O)NCc2ccccc2CN(C)C)c1C
cytotoxicity at 10 µM: -16.9%

Nc1nccnc1C(=O)NCCCNc1ccc(C(F)(F)F)cn1
cytotoxicity at 10 µM: -8.16%

CC(Cn1cccn1)NCc1ccc(Cl)s1 (configuration not stated)
cytotoxicity at 10 µM: -8.12%

CCc1noc(CN2CCN(C(=O)COC)CC2)n1
cytotoxicity at 10 µM: -8.09%

CCOCc1ccc(CNC(=O)N2CCC(C(N)=O)C2)cc1 (configuration not stated)
cytotoxicity at 10 µM: -11.4%

Cc1ccccc1C(=O)NCCCN1CCc2ccccc2C1
cytotoxicity at 10 µM: -16.5%

Cc1cnn(CC2CCCN2Cc2noc(C(C)C)n2)c1 (configuration not stated)
cytotoxicity at 10 µM: -1.67%

CC(NCc1cc(F)ccc1F)c1ccc(OCC(=O)NC2CC2)cc1 (configuration not stated)
cytotoxicity at 10 µM: -13.2%

CC(=O)N1CCCN(C(=O)NCc2ccc(Cl)s2)CC1
cytotoxicity at 10 µM: -4.02%

Cn1ccc(C(=O)N2CCN(CC(O)C(C)(C)C)CC2)cc1=O (configuration not stated)
cytotoxicity at 10 µM: 2.76%

CC(C)C(Sc1nnnn1C1CC1)C(=O)NCc1cccnc1 (configuration not stated)
cytotoxicity at 10 µM: -0.267%

CC1CN(CC(=O)Nc2nncs2)CCN1Cc1nccn1C (configuration not stated)
cytotoxicity at 10 µM: -11.2%

COCCN1CCN(CCCS(C)(=O)=O)CC1C (configuration not stated)
cytotoxicity at 10 µM: -5.5%

CC(=O)N(Cc1noc(C2CC2)n1)C1CCN(Cc2cccnc2)C1 (configuration not stated)
cytotoxicity at 10 µM: -3.36%

c1cc(-c2noc(CN3CCn4c(nnc4C4CC4)C3)n2)co1
cytotoxicity at 10 µM: -0.986%

Cn1cnnc1CNC(=O)Nc1cc(C(F)(F)F)c[nH]c1=O
cytotoxicity at 10 µM: -3.2%

CC(C)c1nnc2n1CCN(C(=O)CN1CCc3sccc3C1)C2
cytotoxicity at 10 µM: -4.97%

Cc1nc(C)n(CC2CCCN2CCCOc2ccc(F)cc2)n1 (configuration not stated)
cytotoxicity at 10 µM: -6.72%

Cc1nn(C)c(C)c1C1CCCN1CC(=O)NC(C1CC1)C1CC1 (configuration not stated)
cytotoxicity at 10 µM: -5.38%

Cc1n[nH]c(=O)c2c(NC(=O)CN3CCC(O)CC3)oc(C)c12
cytotoxicity at 10 µM: 1.17%

Cc1cnc(-c2nc(C3CCCN(Cc4ccccc4C)C3)no2)cn1 (configuration not stated)
cytotoxicity at 10 µM: -2.33%

COc1cccc(CN2CCCCC2c2n[nH]cc2-c2cc(C)no2)c1 (configuration not stated)
cytotoxicity at 10 µM: 17.1%

Cc1ncccc1-c1cc2cccnc2n1CCCNC(=O)C1CC1
cytotoxicity at 10 µM: 2.18%

NC(=O)C1CN(c2ccc(F)cc2)CCN1 (configuration not stated)
cytotoxicity at 10 µM: -4.98%

CN(C)CCO[C@H]1CN(CC2CC2)[C@@H]2CCCO[C@H]12
cytotoxicity at 10 µM: -96.3%

CN1CCO[C@@H]2CN(S(=O)(=O)c3ccccc3)C[C@@H]2C1
cytotoxicity at 10 µM: 0.93%

CN(C)C(=O)c1n[nH]c2c1CN(CC1CCCCC1)C2
cytotoxicity at 10 µM: 2.86%

c1nc(N2CCc3nc[nH]c3C2)c2cc[nH]c2n1
cytotoxicity at 10 µM: -5.71%

CC1(C)[C@@H]2CC=C(CN3CCCn4nc(CNS(C)(=O)=O)cc4C3)[C@H]1C2
cytotoxicity at 10 µM: -46%
